Experimental data published in ChEMBL document CHEMBL1275258, “Correlation between azole susceptibilities, genotypes, and ERG11 mutations in Candida albicans isolates associated with vulvovaginal candidiasis in China” (2010).
Converted amounts (≈) assume the structure as drawn.

Assays:
Format in all cases: functional
Candida albicans [1] = assay: Antifungal activity against Candida albicans isolate O with CAI genotype by broth microdilution method
Outline: (§1)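 CLSI (formerly NCCLS) M27-A2 broth microdilution with fluconazole and itraconazole against clinical C. albicans isolates grouped by source (oral or vaginal) and CAI genotype. Trays incubated at 35°C for 24 h. MIC read as the lowest drug concentration giving a prominent drop in turbidity (50% growth inhibition) versus the drug-free control well. C. albicans ATCC 90028 and C. parapsilosis ATCC 22019 used as quality controls. Group values reported as geometric mean MIC50.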

Candida albicans [2] = assay: Antifungal activity against Candida albicans isolate V1 with CAI genotype by broth microdilution method; outline: as §1
Candida albicans [3] = assay: Antifungal activity against Candida albicans isolate V4 with CAI genotype by broth microdilution method; outline: as §1
Candida albicans [4] = assay: Antifungal activity against Candida albicans isolate V2 with CAI genotype by broth microdilution method; outline: as §1
Candida albicans [5] = assay: Antifungal activity against Candida albicans isolate V3 with CAI genotype by broth microdilution method; outline: as §1
Candida albicans [6] = assay: Antifungal activity against Candida albicans isolate V5 with CAI genotype by broth microdilution method; outline: as §1

SMILES | MIC50 (Candida albicans [1]) | MIC50 (Candida albicans [2]) | MIC50 (Candida albicans [3]) | MIC50 (Candida albicans [4]) | MIC50 (Candida albicans [5]) | MIC50 (Candida albicans [6])
OC(Cn1cncn1)(Cn1cncn1)c1ccc(F)cc1F [FLUCONAZOLE] | 0.356 µg/mL (≈ 1.16 µM) | 0.375 µg/mL (≈ 1.22 µM) | 2.04 µg/mL (≈ 6.67 µM) | 0.218 µg/mL (≈ 0.712 µM) | 0.735 µg/mL (≈ 2.4 µM) | 3.36 µg/mL (≈ 11 µM)
CCC(C)n1ncn(-c2ccc(N3CCN(c4ccc(OCC5COC(Cn6cncn6)(c6ccc(Cl)cc6Cl)O5)cc4)CC3)cc2)c1=O (configuration not stated) [ITRACONAZOLE] | 0.074 µg/mL (≈ 0.105 µM) | 0.111 µg/mL (≈ 0.157 µM) | 0.255 µg/mL (≈ 0.361 µM) | 0.058 µg/mL (≈ 0.0822 µM) | 0.107 µg/mL (≈ 0.152 µM) | 0.297 µg/mL (≈ 0.421 µM)
